{
  "source": "paper PMC8068522",
  "about": "(European journal of nuclear medicine and molecular imaging, 2019)",
  "key": {"[1]": {"assay": "acute radiotoxicity after 8 weeks", "assay_type": "in vivo, male NOD/SCID mice", "conditions": "8 weeks post-treatment, 111 MBq", "summary_of_the_method": "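Tumour-bearing male NOD/SCID mice (PSMA(+) PC3 PIP flank, ~60–85 mm3, 14–18 days post-inoculation) got one 111 MBq tail-vein dose of 177Lu radioligand or saline. At 8 weeks, n = 3 per group underwent complete blood analysis (haemoglobin, white cells, neutrophils, platelets) and necropsy with H&E anatomic pathology at a phenotyping core.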"}, "PSMA(+) PC3 PIP cells [2]": {"system": "PSMA(+) PC3 PIP cells", "assay": "cell uptake and internalization", "assay_type": "cell-based, human", "conditions": "initially; per 1 million cells", "summary_of_the_method": "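HPLC-purified 177Lu radioligands were incubated with PSMA(+) PC3 PIP cells for 1 h up to 24 h. Total cell-surface uptake and internalized fraction were expressed as percentage incubated dose per 1 million cells, mean ± SD, n = 3. Specificity was checked by blocking with excess (~10 μM) of a known PSMA inhibitor.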"}, "PSMA(+) PC3 PIP tumor": {"system": "PSMA(+) PC3 PIP tumor", "assay": "tissue biodistribution, PSMA", "assay_type": "in vivo, mouse", "conditions": "24 h"}, "PSMA(+) PC3 PIP cells [3]": {"system": "PSMA(+) PC3 PIP cells", "assay": "clonogenic survival assay", "assay_type": "cell-based, human", "conditions": "48 h of incubation, colony formation", "summary_of_the_method": "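PSMA(+) PC3 PIP and PSMA(−) PC3 flu cells were exposed to HPLC-purified 177Lu radioligands for 48 h at 37 °C, then scored for colony formation (mean ± SD, n = 3). D0 was the activity concentration (kBq/mL) giving 37% survival.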"}, "[4]": {"system": "PSMA(+) PC3 PIP flank tumor model", "assay": "PSMA-targeted radionuclide therapy in flank tumor model", "assay_type": "in vivo, male NOD/SCID mice", "conditions": "single 111 MBq i.v."}},
  "data": [
    {"compound": "O=C([O-])CN1CCN(CC(=O)[O-])CCN(CC(=O)NCC2CCC(C(=O)N[C@@H](Cc3ccc4ccccc4c3)C(=O)NCCCC[C@H](NC(=O)N[C@@H](CCC(=O)O)C(=O)O)C(=O)O)CC2)CCN(CC(=O)[O-])CC1.[177Lu+3]", "note": "(some centres unmarked) [177Lu-PSMA-617]", "values": [
      {"measurement": "parotid glands pathology", "setting": "[1]", "value": "mild changes"},
      {"measurement": "platelets", "setting": "[1]", "value": "significantly lower platelets than those in the other treatment groups"},
      {"measurement": "testes pathology", "setting": "[1]", "value": "most severe degenerative changes and loss of seminiferous epithelium"},
      {"measurement": "cell uptake within PSMA(+) PC3 PIP cells", "setting": "PSMA(+) PC3 PIP cells [2]", "value": "~ 40 % of the incubated dose"},
      {"measurement": "kidney uptake", "setting": "PSMA(+) PC3 PIP tumor", "value": "< 0.5", "unit": "ID/g"},
      {"measurement": "D0 (37% survival)", "setting": "PSMA(+) PC3 PIP cells [3]", "value": "24–32 kBq/mL"},
      {"measurement": "median survival", "setting": "[4]", "value": 130, "unit": "days"},
      {"measurement": "mice reaching a relative tumor volume > 4 times the initial volume", "setting": "[4]", "value": "only one mouse"}
    ]}
  ]
}
